The results in this text go back to ChEMBL document CHEMBL1154647, “Synthesis, spectral characterization and biological evaluation of phosphorylated derivatives of galanthamine” (Eur J Med Chem, 2010).

For assay [1], the system named is Escherichia coli. Put plainly: Antibacterial activity against Escherichia coli after 18 hrs. It counts as functional.
The subject of assay [2] is Brain. Put plainly: Antioxidant activity in Wistar rat brain assessed as glutathione content. It counts as functional. Summed up:
(§1)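 Wistar rat brain was homogenised 1:40 (w/v) in 0.1 M phosphate buffer, pH 7.4, with 1 mM EDTA. Total glutathione (GSH + GSSG) and reduced GSH were assayed spectrophotometrically from optical density, using net rate against a standard-curve slope and intercept, times a dilution factor. Homogenate protein was measured by the Lowry method.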

Assay [3] concerns Klebsiella pneumoniae. Put plainly: Antibacterial activity against Klebsiella pneumoniae at 1 mg/mL after 18 hrs by disc diffusion assay. The format is functional. The conditions noted are these: read-out: IZ. Summed up:
(§2)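 Bacteria were grown in nutrient broth at 37 °C for 18 h on a rotary shaker at 150 rpm. Compounds were dissolved in DMF. Nutrient agar plates were dried at 35–36 °C for about 30 min, and test strains were spread on the surface. Discs were applied, and plates were inverted and incubated at 37 °C. A DMF blank was run.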

Assay [4] has as its system Brain. Put plainly: Antioxidant activity in Wistar rat brain assessed as inhibition of lipid peroxidation. The format is functional, tissue-based.
Assay [5] concerns Klebsiella pneumoniae. Put plainly: Antibacterial activity against Klebsiella pneumoniae at 2 mg/mL after 18 hrs by disc diffusion assay. It counts as functional. Particulars: read-out: IZ. Summed up:
as §2

The test system of assay [6] is Bacillus subtilis. Put plainly: Antibacterial activity against Bacillus subtilis at 2 mg/mL after 18 hrs by disc diffusion assay. It counts as functional. The conditions noted are these: read-out: IZ. In outline:
as §2

Assay [7] deals with Brain. Put plainly: Antioxidant activity in Wistar rat brain assessed as superoxide dismutase content. It counts as functional.
The test system of assay [8] is Escherichia coli. Kind of assay: Antibacterial activity against Escherichia coli at 1 mg/mL after 18 hrs by disc diffusion assay. It counts as functional. Particulars: read-out: IZ. In outline:
as §2

For assay [9], the system named is Klebsiella pneumoniae. Put plainly: Antibacterial activity against Klebsiella pneumoniae after 18 hrs. It counts as functional.
Assay [10] can be described thus: Inhibition of superoxide dismutase in Wistar rat brain. It counts as tissue-based.
Assay [11] deals with Brain. Kind of assay: Antioxidant activity in Wistar rat brain assessed as catalase content. The format is functional.
Assay [12] concerns Brain. Kind of assay: Antioxidant activity in Wistar rat brain assessed as reduction in glutathione content. It counts as functional, tissue-based. Summed up: as §1
Assay [13] concerns Bacillus subtilis. Kind of assay: Antibacterial activity against Bacillus subtilis after 18 hrs. It counts as functional.
For assay [14], the system named is Staphylococcus aureus. Put plainly: Antibacterial activity against Staphylococcus aureus at 1 mg/mL after 18 hrs by disc diffusion assay. It counts as functional. The conditions noted are these: read-out: IZ. Summed up: as §2
In assay [15] the test system is Brain. Put plainly: Antioxidant activity in Wistar rat brain assessed as lipid peroxidation. It counts as functional, tissue-based.
In assay [16] the test system is Staphylococcus aureus. Put plainly: Antibacterial activity against Staphylococcus aureus at 2 mg/mL after 18 hrs by disc diffusion assay. The format is functional. The conditions noted are these: read-out: IZ. Summed up:
as §2

Assay [17] has as its system Escherichia coli. Put plainly: Antibacterial activity against Escherichia coli at 2 mg/mL after 18 hrs by disc diffusion assay. The conditions noted are these: read-out: IZ. The format is functional. In outline: as §2
The subject of assay [18] is Bacillus subtilis. Kind of assay: Antibacterial activity against Bacillus subtilis at 1 mg/mL after 18 hrs by disc diffusion assay. Particulars: read-out: IZ. It counts as functional. In outline:
as §2

In assay [19] the test system is Staphylococcus aureus. Kind of assay: Antibacterial activity against Staphylococcus aureus after 18 hrs. The format is functional.
The target in another assay is T1, Catalase (Rattus norvegicus, UniProt P04762).
T1 sequence (P04762 whole entry): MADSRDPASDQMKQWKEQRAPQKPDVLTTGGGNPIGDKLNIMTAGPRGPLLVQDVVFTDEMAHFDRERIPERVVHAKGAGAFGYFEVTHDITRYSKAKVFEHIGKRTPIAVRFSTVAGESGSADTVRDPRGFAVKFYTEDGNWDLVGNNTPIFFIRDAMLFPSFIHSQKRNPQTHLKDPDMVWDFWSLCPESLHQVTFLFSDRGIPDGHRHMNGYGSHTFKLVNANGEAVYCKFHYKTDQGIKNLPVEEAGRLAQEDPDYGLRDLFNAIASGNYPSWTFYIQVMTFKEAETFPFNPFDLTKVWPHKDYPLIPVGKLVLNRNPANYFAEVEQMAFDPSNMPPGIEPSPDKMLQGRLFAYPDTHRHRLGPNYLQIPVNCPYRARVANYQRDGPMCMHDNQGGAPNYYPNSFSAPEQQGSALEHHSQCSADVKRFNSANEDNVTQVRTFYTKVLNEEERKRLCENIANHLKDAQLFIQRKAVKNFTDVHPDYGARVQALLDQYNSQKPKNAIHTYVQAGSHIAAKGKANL
Put plainly: Inhibition of catalase in Wistar rat brain.

Values after ≈ are worked out from the molar mass of the structure shown.

Regarding `COc1ccc2c3c1O[C@H]1C[C@@H](OP(=O)(NCCN)N(CCCl)CCCl)C=C[C@@]31CCN(C)C2` (stereo not given in full), the MIC against Escherichia coli [1] stood at 0.55 µg/mL (≈ 1.03 µM); against Klebsiella pneumoniae [9], 0.33 µg/mL (≈ 0.619 µM); against Bacillus subtilis [13], 0.12 µg/mL (≈ 0.225 µM); against Staphylococcus aureus [19] it was 0.49 µg/mL (≈ 0.919 µM). In addition, the Activity amounted to 4.84 µg/mL in the assay on Brain [2], 30.29 µg/mL with Brain [7], 285.48 µg/mL in the assay with Brain [11] and 72.5 µg/mL in the assay on Brain [15]. Besides, the zone of inhibition at 1000 µg/mL in the assay with Klebsiella pneumoniae [3] is 2.89 mm; in the assay with Escherichia coli [8] it was 2.33 mm; in the assay on Staphylococcus aureus [14], 2.35 mm; in the assay with Bacillus subtilis [18], 1.57 mm. For the same compound, the EC50 in the assay on Brain [4] amounted to 2.88 µg/mL (≈ 5.4 µM); in [10], 2.77 µg/mL (≈ 5.19 µM); with Brain [12] it was 2.43 µg/mL (≈ 4.56 µM); at Catalase, 2.73 µg/mL (≈ 5.12 µM). Besides, the zone of inhibition at 2000 µg/mL in the assay on Klebsiella pneumoniae [5] amounted to 4.8 mm; in the assay on Bacillus subtilis [6], 3.9 mm; in the assay on Staphylococcus aureus [16], 3.51 mm; in the assay with Escherichia coli [17], 4.9 mm.

With `COc1ccc2c3c1O[C@H]1C[C@@H](OP(=O)(SCCO)N(CCCl)CCCl)C=C[C@@]31CCN(C)C2` (stereo not given in full), the MIC against Escherichia coli [1] was 0.26 µg/mL (≈ 0.471 µM); with Klebsiella pneumoniae [9], 0.59 µg/mL (≈ 1.07 µM); against Bacillus subtilis [13], 0.13 µg/mL (≈ 0.236 µM); in the assay on Staphylococcus aureus [19] it was 0.21 µg/mL (≈ 0.381 µM). Moreover, the Activity in the assay with Brain [2] came to 4.92 µg/mL; with Brain [7], 29.55 µg/mL; in the assay with Brain [11] it was 285.32 µg/mL; in the assay with Brain [15], 71.2 µg/mL. In addition, the zone of inhibition at 1000 µg/mL stood at 2.08 mm in the assay with Klebsiella pneumoniae [3], 1.14 mm in the assay on Escherichia coli [8], 1.53 mm with Staphylococcus aureus [14] and 1.72 mm in the assay on Bacillus subtilis [18]. The EC50 in the assay with Brain [4] came to 1.33 µg/mL (≈ 2.41 µM); in [10], 1.62 µg/mL (≈ 2.94 µM); with Brain [12], 1.11 µg/mL (≈ 2.01 µM); on Catalase, 1.67 µg/mL (≈ 3.03 µM). The zone of inhibition at 2000 µg/mL with Klebsiella pneumoniae [5] was 6.46 mm; with Bacillus subtilis [6], 3.01 mm; in the assay on Staphylococcus aureus [16] it was 3.09 mm; with Escherichia coli [17], 2.21 mm.
